Tests used:
Format in all cases: functional, cell-based
[1] = test system: HeLa; assay: Antitumor activity against human HeLa cells after 72 hrs by MTT assay
Summary of the method: (§1)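 Cells in RPMI 1640 with 10% FBS, 2 mm glutamine, penicillin and streptomycin were seeded at 5 × 10³ per well in 96-well plates. After 24 h at 37 °C the medium was replaced with medium holding compound at several concentrations, and cells were exposed for 72 h. MTT (5 mg/mL stock in PBS) was added for 4 h at 37 °C, formazan was dissolved in DMSO and absorbance read at 490 nm. IC50 was taken from dose–response curves, at least three independent experiments, mean ± SE.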

[2] = test system: PC-3; assay: Antitumor activity against human PC3 cells after 72 hrs by MTT assay; summary of the method: as §1
[3] = Antitumor activity against human EC9706 cells after 72 hrs by MTT assay; summary of the method: as §1
[4] = test system: MCF7; assay: Antitumor activity against human MCF7 cells after 72 hrs by MTT assay; summary of the method: as §1
[5] = Antitumor activity against human SPC-A1 cells after 72 hrs by MTT assay; summary of the method: as §1
[6] = Homo sapiens, HeLa, 72 h, read-out: IC50
[7] = Homo sapiens, PC-3, 72 h, read-out: IC50
[8] = Homo sapiens, EC9706, 72 h, read-out: IC50
[9] = Homo sapiens, MCF7, 72 h, read-out: IC50
[10] = Homo sapiens, SPCA1, 72 h, read-out: IC50

Compound | IC50 [1, 6] | IC50 [2, 7] | IC50 [3, 8] | IC50 [4, 9] | IC50 [5, 10] | IC50 ([1]; hela) | IC50 ([5]; spc-a1) | IC50 ([2]; pc-3) | IC50 ([3]; ec9706) | IC50 ([4]; mcf7)
CNC(=S)SCC1=CCOC1=O | 36.1 µM | 76.5 µM | 85.4 µM | 83.1 µM | 43.9 µM |  |  |  |  | 
CCNC(=S)SCC1=CCOC1=O |  | 30.6 µM | 44.4 µM | 80.1 µM |  | Not Active | Not Active |  |  | 
CN(C)C(=S)SCC1=CCOC1=O | 114 µM | 147 µM | 182 µM | > 50 µg/mL | > 50 µg/mL |  |  |  |  | 
CCN(CC)C(=S)SCC1=CCOC1=O | 1.39 µM | 57.1 µM | 136 µM | 121 µM | 87 µM |  |  |  |  | 
CC(C)NC(=S)SCC1=CCOC1=O | 137 µM | 49.4 µM | 59.4 µM | 134 µM | 108 µM |  |  |  |  | 
O=C1OCC=C1CSC(=S)NC1CC1 | 24.1 µM | 117 µM | 53.6 µM | 94.9 µM | 57.5 µM |  |  |  |  | 
O=C1OCC=C1CSC(=S)NC1CCCCC1 | 150 µM | > 50 µg/mL | > 50 µg/mL | 180 µM | > 50 µg/mL |  |  |  |  | 
O=C1OCC=C1CSC(=S)N1CCCC1 | 2.63 µM | 114 µM | 14.4 µM | 56.4 µM | 31.4 µM |  |  |  |  | 
CN1CCN(C(=S)SCC2=CCOC2=O)CC1 | 0.77 µM | 40.5 µM | 14.3 µM | 86.5 µM | 53.7 µM |  |  |  |  | 
O=C1OCC=C1CSC(=S)N1CCOCC1 | 2.43 µM | 48.8 µM | 26 µM | 60.3 µM | 37.9 µM |  |  |  |  | 
O=C1OCC=C1CSC(=S)Nc1ccccc1 | 111 µM | 186 µM | 16.2 µM | 89.9 µM | 95.3 µM |  |  |  |  | 
Cc1ccc(NC(=S)SCC2=CCOC2=O)cc1 | 5.44 µM | 93.5 µM | 91 µM | 97.4 µM | 63.8 µM |  |  |  |  | 
O=C1OCC=C1CSC(=S)Nc1ccc(Cl)cc1 |  |  |  |  |  | Not Active | Not Active | Not Active | Not Active | Not Active
O=C1OCC=C1CSC(=S)NCc1ccccc1 | 15.1 µM | 13.7 µM | 34.3 µM | 31.9 µM | 20.1 µM |  |  |  |  | 
CN(C)C(=S)SCC1=CC(=O)OC1 | > 50 µg/mL | > 50 µg/mL | 7.55 µM | 159 µM | > 50 µg/mL |  |  |  |  | 
CCN(CC)C(=S)SCC1=CC(=O)OC1 | 21 µM | > 50 µg/mL | > 50 µg/mL | > 50 µg/mL | 57.1 µM |  |  |  |  | 
CC(C)N(C(=S)SCC1=CC(=O)OC1)C(C)C | 28.5 µM | > 50 µg/mL | 49.2 µM | > 50 µg/mL | > 50 µg/mL |  |  |  |  | 
O=C1C=C(CSC(=S)N2CCCC2)CO1 | > 50 µg/mL | > 50 µg/mL | 106 µM | 169 µM | 60 µM |  |  |  |  | 
CN1CCN(C(=S)SCC2=CC(=O)OC2)CC1 | > 50 µg/mL | > 50 µg/mL | 35.8 µM | > 50 µg/mL | > 50 µg/mL |  |  |  |  | 
O=C1C=C(CSC(=S)N2CCOCC2)CO1 | > 50 µg/mL | > 50 µg/mL | > 50 µg/mL | > 50 µg/mL |  |  |  |  |  | 
CN(Cc1ccccc1)C(=S)SCC1=CC(=O)OC1 | > 50 µg/mL | > 50 µg/mL | > 50 µg/mL | > 50 µg/mL | > 50 µg/mL |  |  |  |  | 
O=C1CC2(CO1)CSC(=S)N2C1CC1 (centres undefined) | 28.7 µM | > 50 µg/mL | > 50 µg/mL | > 50 µg/mL | > 50 µg/mL |  |  |  |  | 
O=C1CC2(CO1)CSC(=S)N2Cc1ccccc1 (centres undefined) | > 50 µg/mL | > 50 µg/mL | > 50 µg/mL | > 50 µg/mL | > 50 µg/mL |  |  |  |  | 
O=C1CC2(CO1)CSC(=S)N2c1ccccc1 (centres undefined) | 18 µM | > 50 µg/mL | 128 µM | 134 µM | 101 µM |  |  |  |  | 
Cc1ccc(N2C(=S)SCC23COC(=O)C3)cc1 (centres undefined) | > 50 µg/mL | 98.1 µM | > 50 µg/mL | > 50 µg/mL | > 50 µg/mL |  |  |  |  | 
O=C1CC2(CO1)CSC(=S)N2c1ccc(Cl)cc1 (centres undefined) | > 50 µg/mL | > 50 µg/mL | 32.6 µM | > 50 µg/mL | > 50 µg/mL |  |  |  |  | 
O=C1CC2(CO1)CSC(=S)N2c1ccc(F)cc1 (centres undefined) | > 50 µg/mL | > 50 µg/mL | > 50 µg/mL | > 50 µg/mL | > 50 µg/mL |  |  |  |  | 
O=C1CC2(CO1)CSC(=S)N2c1ccccc1O (centres undefined) | > 50 µg/mL | > 50 µg/mL | > 50 µg/mL | > 50 µg/mL | > 50 µg/mL |  |  |  |  | 
O=c1[nH]cc(F)c(=O)[nH]1 [FLUOROURACIL] | 41.5 µM | 29.3 µM | 20.3 µM | 7.54 µM | 26.9 µM |  |  |  |  | 

— ChEMBL document CHEMBL1770062, “Synthesis and in vitro antitumor activity of new butenolide-containing dithiocarbamates” (Bioorg Med Chem Lett, 2011)
